Data on four molecules can be found in ChEMBL document CHEMBL4138195, “Discovery of novel propargylamine-modified 4-aminoalkyl imidazole substituted pyrimidinylthiourea derivatives as multifunctional agents for the treatment of Alzheimer's disease” (Eur J Med Chem, 2018).

Calls of active or inactive are those of the source. The calls are words filed in the database; no cut-off is given here.

One data set has as its system Cortical neurone. The data set can be described thus: Cytotoxicity against E17 Sprague-Dawley rat primary cortical neurons at 10 to 30 uM after 24 hrs by MTT assay. The data set is classed as cell-based. (Tetrazolium assays rely on reduction of a dye to a coloured formazan, in cell work by metabolically active cells.)
Data set [1] can be described thus: in vitro. The conditions noted are these: PAMPA, pH 7.4.
A short description of data set [2]: in vitro. Particulars: PAMPA. (In general: The PAMPA barrier holds no transporters, so it reflects passive diffusion.)
The nature of data set [3]: Inhibition of Cu2+-mediated amyloid beta (1 to 42) peptide-induced cytotoxicity in E17 Sprague-Dawley rat primary cortical neurons assessed as neuroprotective activity by measuring increase in cell viability at 1 uM after 24 hrs by MTT assay. Summed up: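 Rat E17 primary cortical neurons after 9 days in culture. Aβ1-42 samples, prepared as for the dot blot (± Cu2+, ± compound), added to the cultures at 1 µM for 24 h. Viability by MTT, normalized to the vehicle group. EGCG and clioquinol as positive controls.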

Data set [4] in a line: Inhibition of Cu2+-induced amyloid beta (1 to 42 residues) (unknown origin) aggregation assessed as reduction in amyloid beta fibril load at 50 uM after 24 hrs by phosphotungstic acid staining-based transmission electron microscopic method. Summed up: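 Aβ1-42 (25 µM) ± CuCl2 (25 µM) ± compound (50 µM) in HEPES/NaCl pH 6.6, incubated 24 h at 37 °C. Aliquots placed on carbon-coated copper grids for 30 min, stained 20 s with 2% phosphotungstic acid, imaged by TEM. Clioquinol as comparator.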

The nature of data set [5]: Antioxidant activity assessed as trolox equivalent of AAPH radical scavenging activity preincubated for 10 mins followed by AAPH addition measured every 2 mins for 180 mins by ORAC-FL assay. The data set is classed as functional. Summed up:
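Compound at 20 µM (diluted from 10 mM DMSO stock in 75 mM phosphate, pH 7.4) with fluorescein (0.117 µM diluted) for 10 min at 37 °C, then AAPH (40 mM solution) added. Fluorescence (ex 485/em 535) read every 2 min for 180 min. […] Triplicate wells, ≥3 runs.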

In data set [6] the target is T1, Amine oxidase [flavin-containing] B (Homo sapiens, UniProt P27338).
T1 sequence (P27338 whole entry): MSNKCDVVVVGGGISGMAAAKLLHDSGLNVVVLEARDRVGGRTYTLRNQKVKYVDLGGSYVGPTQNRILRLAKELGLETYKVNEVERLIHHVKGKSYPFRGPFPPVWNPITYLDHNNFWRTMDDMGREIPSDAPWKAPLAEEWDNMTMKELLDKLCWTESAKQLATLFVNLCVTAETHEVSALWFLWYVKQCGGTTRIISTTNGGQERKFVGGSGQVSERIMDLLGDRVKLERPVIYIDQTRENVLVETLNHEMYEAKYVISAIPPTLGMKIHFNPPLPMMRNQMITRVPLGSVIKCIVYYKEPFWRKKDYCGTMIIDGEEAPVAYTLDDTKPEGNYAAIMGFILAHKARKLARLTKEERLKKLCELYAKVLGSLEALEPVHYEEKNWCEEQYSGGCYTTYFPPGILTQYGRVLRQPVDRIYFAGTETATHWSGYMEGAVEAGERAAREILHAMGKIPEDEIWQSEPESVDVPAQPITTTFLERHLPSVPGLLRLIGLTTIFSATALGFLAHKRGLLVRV

For another data set, the target named is T2, Acetylcholinesterase (Rattus norvegicus, UniProt P37136).
T2 sequence (P37136 whole entry): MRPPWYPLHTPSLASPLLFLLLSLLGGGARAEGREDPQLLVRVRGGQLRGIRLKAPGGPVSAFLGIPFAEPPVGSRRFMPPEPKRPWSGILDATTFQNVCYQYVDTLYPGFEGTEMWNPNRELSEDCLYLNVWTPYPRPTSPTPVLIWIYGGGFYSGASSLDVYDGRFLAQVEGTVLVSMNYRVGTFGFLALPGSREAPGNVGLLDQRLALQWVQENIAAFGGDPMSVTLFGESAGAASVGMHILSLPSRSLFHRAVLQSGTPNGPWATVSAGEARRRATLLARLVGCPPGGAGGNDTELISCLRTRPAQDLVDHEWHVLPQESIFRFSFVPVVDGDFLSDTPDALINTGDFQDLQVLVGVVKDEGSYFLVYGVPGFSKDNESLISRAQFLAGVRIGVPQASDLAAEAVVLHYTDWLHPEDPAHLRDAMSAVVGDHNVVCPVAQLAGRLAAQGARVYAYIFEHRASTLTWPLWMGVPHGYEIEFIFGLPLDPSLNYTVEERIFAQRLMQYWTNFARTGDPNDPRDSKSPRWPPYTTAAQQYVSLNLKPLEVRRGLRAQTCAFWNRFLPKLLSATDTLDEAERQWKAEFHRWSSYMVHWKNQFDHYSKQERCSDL
Nature of the data set: Inhibition of AChE in rat cortex homogenate using acetylthiocholine iodide as substrate after 20 mins by Ellman's method. Background: Ellman's reagent forms a yellow product with free thiols.

Data set [7] deals with T3, Amine oxidase [flavin-containing] A (Homo sapiens, UniProt P21397).
T3 sequence (P21397 whole entry): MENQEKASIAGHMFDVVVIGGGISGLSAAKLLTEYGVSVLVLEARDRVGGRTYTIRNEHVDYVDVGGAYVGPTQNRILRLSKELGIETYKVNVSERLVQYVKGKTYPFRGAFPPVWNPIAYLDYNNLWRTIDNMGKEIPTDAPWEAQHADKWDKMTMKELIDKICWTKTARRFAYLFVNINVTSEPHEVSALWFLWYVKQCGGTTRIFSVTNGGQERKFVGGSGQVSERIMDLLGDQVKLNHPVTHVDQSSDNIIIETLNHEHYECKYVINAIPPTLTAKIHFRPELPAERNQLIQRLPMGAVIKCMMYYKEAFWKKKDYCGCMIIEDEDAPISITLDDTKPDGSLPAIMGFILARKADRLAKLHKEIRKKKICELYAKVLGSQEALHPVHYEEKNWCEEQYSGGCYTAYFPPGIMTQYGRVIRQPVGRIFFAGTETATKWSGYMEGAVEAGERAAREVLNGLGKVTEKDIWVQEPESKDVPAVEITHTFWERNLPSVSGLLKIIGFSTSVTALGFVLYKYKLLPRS
The data set can be described thus: Inhibition of recombinant human MAOA using p-tyramine as substrate preincubated for 15 mins followed by substrate addition measured after 15 mins by Amplex red reagent based fluorescence assay.

Another data set is filed under the species Homo sapiens. The data set can be described thus: Selectivity index, ratio of IC50 for recombinant human MAOA to IC50 for recombinant human MAOB. In outline:
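Recombinant human MAO-A (12.5 µg/mL) or MAO-B (75 µg/mL) preincubated 15 min at 37 °C with compound (diluted from 10 mM DMSO stock in 50 mM KH2PO4, pH 7.4). Amplex Red working solution added: 2 mM p-tyramine (MAO-A) or benzylamine (MAO-B), 2 U/mL HRP. After 15 min at 37 °C, fluorescence read (ex 545/em 590), background from enzyme-free wells subtracted.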

The next data set has as its target Butyrylcholinesterase (Rattus norvegicus, UniProt Q9JKC1). The data set can be described thus: Inhibition of BuChE in rat serum using butyrylthiocholine iodide as substrate after 20 mins by Ellman's method.
The species named for the next data set is Rattus norvegicus. The data set can be described thus: Selectivity index, ratio of IC50 for BuChE in rat serum to IC50 for AChE in rat cortex homogenate. The data set is classed as tissue-based.
For data set [8], the target named is Butyrylcholinesterase (Rattus norvegicus) (UniProt Q9JKC1). Nature of the data set: Inhibition of BuChE in rat serum at 40 uM using butyrylthiocholine iodide as substrate after 20 mins by Ellman's method.
Butyrylcholinesterase (Rattus norvegicus), sequence (Q9JKC1 as listed by the source): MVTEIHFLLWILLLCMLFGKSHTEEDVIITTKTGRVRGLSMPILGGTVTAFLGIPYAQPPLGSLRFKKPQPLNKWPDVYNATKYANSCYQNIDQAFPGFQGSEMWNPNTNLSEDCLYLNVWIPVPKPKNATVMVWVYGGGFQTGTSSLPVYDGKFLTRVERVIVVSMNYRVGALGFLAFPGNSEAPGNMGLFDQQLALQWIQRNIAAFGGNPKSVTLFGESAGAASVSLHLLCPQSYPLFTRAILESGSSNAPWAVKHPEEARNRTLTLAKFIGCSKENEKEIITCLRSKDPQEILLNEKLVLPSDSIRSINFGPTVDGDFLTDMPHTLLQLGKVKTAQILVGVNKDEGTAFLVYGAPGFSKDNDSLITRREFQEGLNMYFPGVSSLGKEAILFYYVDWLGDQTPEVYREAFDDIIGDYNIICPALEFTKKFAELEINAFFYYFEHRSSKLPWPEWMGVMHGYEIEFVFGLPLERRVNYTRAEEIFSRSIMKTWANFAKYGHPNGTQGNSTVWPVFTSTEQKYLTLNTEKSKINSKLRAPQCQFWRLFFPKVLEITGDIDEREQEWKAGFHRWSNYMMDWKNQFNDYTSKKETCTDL

Butyrylcholinesterase, sequence (Q9JKC1 whole entry): as the sequence (Q9JKC1 as listed by the source) above

With `COc1cc2c(cc1OC)C(=O)C(CC1CCN(Cc3ccccc3)CC1)C2` (centres undefined) [DONEPEZIL], the Activity entry with Cortical neurone is “Non-Toxic”.
By Papp is commonly meant a coefficient for how fast a substance crosses the barrier. A higher Papp goes with fast passage. For `COc1ccc(CCN2CCC(Nc3nc4ccccc4n3Cc3ccc(F)cc3)CC2)cc1` [ASTEMIZOLE], the Papp at 18 h, 25 ug/ml in the data set “in vitro [1]” stood at 11 ×10⁻⁶ cm/s. For the same molecule, the apparent permeability (Papp) at 12 h, 100 ug/ml in the data set “in vitro [2]” amounted to 8.48 ×10⁻⁶ cm/s.
In general, inhibition refers to the relative decrease from the control value, in per cent. As to `Oc1c(I)cc(Cl)c2cccnc12`, the result in [3] was Active. Besides, the inhibition result in data set [4] is “Active”.
A word on the IC50: it is the concentration that gives 50% inhibition. With `C#CCNCc1cn(-c2cc(NC(=S)NCC)ncn2)cn1`, the Activity (umolequiv/umol) in data set [5] is 1.18. Moreover, the concentration for half-maximal inhibition (IC50) in [6] is 5.24 µM; against Acetylcholinesterase, 0.354 µM; in [7], 4.33 µM; at Butyrylcholinesterase it was more than 40 µM. In the data set “in vitro [2]”, this molecule had an apparent permeability (Papp) at 12 h, 100 ug/ml of 2.78 ×10⁻⁶ cm/s. The values for the Ratio IC50 in the data set filed under Homo sapiens and in the data set listed under Rattus norvegicus were 0.826 and more than 113, respectively. The molecule also gave an inhibition in data set [8] of 15.2%.
